STAT3 act = increases IL-6 driven STAT3 reporter signal; U3A cells, IL-6 STAT3-luciferase reporter, luminescence; 100% = signal with IL-6 EC80 alone; activation (% of control), % at 5.6 µM; 190,000 compounds, 0.91% hits; AID 871;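 active means activation above the screen-wide mean of compound activation plus 3 SD, cut at about 130% in these data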
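Material: STAT1-lacking human U3A cells, STAT3 luciferase reporter | Benchmarks: IL-6-only wells as 100% reference | Probe or stimulus: IL-6 (33 ng/mL) | Timing: Compound 1 h, then IL-6 6 h at 37 °C | Detection: Luminescence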
STAT3 inh = inhibitors of IL-6 induced STAT3 signaling | U3A cells, IL-6 STAT3-luciferase reporter, luminescence; host cell line lacks STAT1 | inhibition, % at 5.5 µM | 190,000 compounds, 0.89% hits;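 active means inhibition above the mean inhibition across all screened compounds plus 3 SD, cut at about 44% in these data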
NF-kB neuron act = compounds increasing NF-kB expression in human neuronal cells | NF-kB reporter expression; hits give high values | fold change at 12.5 µM | 190,000 compounds, 1.6% hits; in the data active means fold change above about 3.3
STAT1 act = STAT1 signaling activation. 200,000 compounds, 2.6% hits. AID 932. NIH 3T3 STAT1-luciferase reporter, IFN-gamma, luminescence; 100% = IFN-gamma alone, no compound. activation (% of control), % at 5.5 µM;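 active means activation above the screen-wide mean activation plus 3 SD, cut at about 130% in these data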
APP 5'UTR act = APP 5'UTR luciferase reporter activation | SH-SY5Y APP 5'UTR luciferase reporter, luminescence; zero percent = DMSO vehicle wells | activation, % at 2 µM | 190,000 compounds, 1% hits | AID 1276;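 active means activation above a set limit, based on mean plus 3 SD of controls, cut at about 140% in these data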
STAT1 inh = inhibitors of IFN-gamma induced STAT1 signaling; NIH 3T3 STAT1-luciferase reporter, luminescence; 200,000 compounds, 0.35% hits; inhibition, % at 5.5 µM;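 active means inhibition above a set limit, the mean inhibition across all tested compounds plus 3 SD, cut at about 34% in these data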
Large screens that a line does not name were inactive. A selection: hits, their analogues and other compounds. The true share with any hit is near 5.1%.

O=C(Nc1ccccc1)n1cc(-c2ccccn2)c(N2CCOCC2)n1	STAT3 act 133
COc1cc(C(=O)N/N=C/c2ccc(OC)c(CN3CCN(c4ccc(F)cc4)CC3)c2)ccc1O	none
CC(=O)Oc1ccc(N(c2ccccc2)S(=O)(=O)c2ccc(C)cc2)cc1	none
c1ccc(-n2ncc3c(NCC4CCCO4)ncnc32)cc1 (configuration not stated)	STAT1 act 129.2
CCC(C)Nc1nc(-c2cccc(OC)c2O)nc2ccccc12 (configuration not stated)	none
O=C(NCC1CCCO1)c1cc(-c2ccccc2)on1 (configuration not stated)	NF-kB neuron act 7.8, STAT1 act 140
Cc1c2c(nc3ccccc13)OCC2	none
Nc1ccc2nc(NC(=O)C3CCCCC3)sc2c1	NF-kB neuron act 4.8, STAT1 act 146
COC(=O)c1sccc1NC(=O)c1ccoc1C	none
CCN(C(=O)c1ccco1)c1nnc(-c2ccc(OC)cc2)s1	NF-kB neuron act 3.63
Cn1c(=NC(=O)CCl)sc2ccccc21	none
Cc1ccc(NC(=O)NC(=O)N(c2ccccc2)S(C)(=O)=O)cc1	none
Cc1ccc(-c2noc(/C=C/c3ccccc3)n2)cc1	none
O=C(c1ccc2c(c1)OCO2)N1CCN(c2ccc(Cl)cc2)CC1	none
O=c1oc2ccccc2cc1-c1ccccc1	none
O=C(NN=C1C2CC3CC1CC(Cl)(C3)C2)c1cccs1	APP 5'UTR act 141
Cc1ccc(NC(=O)N2CCC(C(=O)Nc3ccc(C)cc3C)CC2)cc1	none (no result: NF-kB neuron act, APP 5'UTR act)
Cc1ccsc1/C=N/NC(=O)c1cccs1	STAT1 act 133.8
CCOc1ccc(N2Cc3ccccc3C2)cc1	STAT1 act 141 (no result: NF-kB neuron act)
Cc1cc(C)nc(Sc2nc(C)nc3c2oc2ccccc23)n1	NF-kB neuron act 7.4
O=C(CSc1nc2ccccc2o1)Nc1ccc(N2CCOCC2)c(Cl)c1	APP 5'UTR act 193.7
CC(C)(C)C(=O)COc1ccccc1[N+](=O)[O-]	none
Cc1ccc(O)c(C(=O)CC(=O)c2cccc(F)c2)c1	STAT1 act 130.2
Cc1cccc(-n2ncc(C#N)c2N)c1	none
C=CCNC(=S)NNC(=O)c1ccc(=O)n(Cc2ccccc2)c1	none
O=C(c1ccccc1)c1ccccc1C(=O)N1CCCC1	NF-kB neuron act 6.4
CC1CCC(NC(=O)c2ccc3nc[nH]c3c2)CC1 (configuration not stated)	STAT1 act 128.6
CCN(CC)C(=O)Oc1ccc2c(=O)c(-c3ccccc3)coc2c1	NF-kB neuron act 4.6
CN(C)c1ccc([C@@H]2[C@@H]([N+](=O)[O-])[C@H]3C=Cc4ccccc4N3[C@H]2C(=O)c2ccc(Cl)cc2)cc1	STAT3 act 145
Cc1ccc(NC(=O)Cc2cc(C(=O)O)c3ccccc3n2)c(C)c1	NF-kB neuron act 4.6
O=C(CCSc1ccc(Cl)cc1)NC1CCCCC1	none
O=C(c1ccccc1)N1CCN(Cc2c[nH]c3ccccc23)CC1	none
Cc1nsc(Nc2ccc([N+](=O)[O-])cc2)c1C#N	none
Cc1ccc2c(Cl)c(C(=O)NCC3CCCO3)sc2c1 (configuration not stated)	NF-kB neuron act 3.9, STAT1 act 132
COC(=O)C(C(=O)OC)c1ccc(-n2cccc2)cc1	none
Clc1cc(Cl)c(OCc2nc(-c3ccccn3)no2)cc1Cl	NF-kB neuron act 5.23, STAT1 act 132.4
Cc1ccc2nc(-c3ccc(NC(=O)COC(=O)c4ccc(Br)o4)cc3)sc2c1	STAT3 inh 43, NF-kB neuron act 5.3, STAT1 act 142, APP 5'UTR act 136
Cc1ccc(NC(=O)c2cncc(Br)c2)cc1S(=O)(=O)N(C)C	STAT1 act 136
C=CCOC(=O)/C(=C\c1cccc2ccccc12)NC(=O)c1ccccc1	STAT1 act 135.8
O=C(O)CCCNC(=O)Nc1ccccc1	NF-kB neuron act 13
O=C(Nc1ccc2c(c1)OCO2)c1c(F)c(F)c(F)c(F)c1F	none
